Calls of active or inactive are those of the source. No cut-off for these calls is given here.
Assays:
Histone deacetylase 1 = Histone deacetylase 1 (Homo sapiens, UniProt Q13547); assay: Inhibition of recombinant full length HDAC1 (unknown origin) using Ac-peptide-AMC as substrate at 100 nM after 1 hr by fluorescence assay relative to control
Method in brief: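 Full-length recombinant HDAC1 or HDAC6 was incubated with compound, trypsin and Ac-peptide-AMC substrate for 1 h at room temperature. Fluorescence was read at ex 355/em 460 nm. Inhibition was calculated against the DMSO vehicle control.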

[1] = biological target: Histone deacetylase 3/Nuclear receptor corepressor 2 (HDAC3/NCoR2) (Homo sapiens, UniProt O15379); assay: Inhibition of human recombinant full length C-terminal His-tagged HDAC3 (1 to 428 residues)/N-terminal GST-tagged NCOR2 (395 to 489 residues) expressed in Sf9 cells using Ac-peptide-AMC as substrate after 1 hr by fluorescence assay
Histone deacetylase 8 = Histone deacetylase 8 (Homo sapiens, UniProt Q9BY41); assay: Inhibition of recombinant full length C-terminal His-tagged human HDAC8 expressed in baculovirus infected in Sf9 cells using Ac-peptide-AMC as substrate after 1 hr by fluorescence assay
Histone deacetylase 8, sequence (Q9BY41 whole entry): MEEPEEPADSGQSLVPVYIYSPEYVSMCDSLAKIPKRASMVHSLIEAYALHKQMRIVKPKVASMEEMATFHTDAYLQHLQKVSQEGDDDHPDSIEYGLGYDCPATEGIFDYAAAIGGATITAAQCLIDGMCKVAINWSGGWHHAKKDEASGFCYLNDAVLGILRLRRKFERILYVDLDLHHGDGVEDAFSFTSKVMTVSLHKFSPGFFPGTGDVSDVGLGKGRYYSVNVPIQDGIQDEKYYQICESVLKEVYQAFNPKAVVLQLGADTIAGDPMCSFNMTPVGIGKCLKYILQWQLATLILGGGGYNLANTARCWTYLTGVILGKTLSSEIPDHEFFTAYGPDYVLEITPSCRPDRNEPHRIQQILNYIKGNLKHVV

Histone deacetylase 4 = Histone deacetylase 4 (Homo sapiens, UniProt P56524); assay: Inhibition of recombinant full length human HDAC4 expressed in sf9 insect cells using Ac-peptide-AMC as substrate after 1 hr by fluorescence assay
Histone deacetylase 4, sequence (P56524 whole entry): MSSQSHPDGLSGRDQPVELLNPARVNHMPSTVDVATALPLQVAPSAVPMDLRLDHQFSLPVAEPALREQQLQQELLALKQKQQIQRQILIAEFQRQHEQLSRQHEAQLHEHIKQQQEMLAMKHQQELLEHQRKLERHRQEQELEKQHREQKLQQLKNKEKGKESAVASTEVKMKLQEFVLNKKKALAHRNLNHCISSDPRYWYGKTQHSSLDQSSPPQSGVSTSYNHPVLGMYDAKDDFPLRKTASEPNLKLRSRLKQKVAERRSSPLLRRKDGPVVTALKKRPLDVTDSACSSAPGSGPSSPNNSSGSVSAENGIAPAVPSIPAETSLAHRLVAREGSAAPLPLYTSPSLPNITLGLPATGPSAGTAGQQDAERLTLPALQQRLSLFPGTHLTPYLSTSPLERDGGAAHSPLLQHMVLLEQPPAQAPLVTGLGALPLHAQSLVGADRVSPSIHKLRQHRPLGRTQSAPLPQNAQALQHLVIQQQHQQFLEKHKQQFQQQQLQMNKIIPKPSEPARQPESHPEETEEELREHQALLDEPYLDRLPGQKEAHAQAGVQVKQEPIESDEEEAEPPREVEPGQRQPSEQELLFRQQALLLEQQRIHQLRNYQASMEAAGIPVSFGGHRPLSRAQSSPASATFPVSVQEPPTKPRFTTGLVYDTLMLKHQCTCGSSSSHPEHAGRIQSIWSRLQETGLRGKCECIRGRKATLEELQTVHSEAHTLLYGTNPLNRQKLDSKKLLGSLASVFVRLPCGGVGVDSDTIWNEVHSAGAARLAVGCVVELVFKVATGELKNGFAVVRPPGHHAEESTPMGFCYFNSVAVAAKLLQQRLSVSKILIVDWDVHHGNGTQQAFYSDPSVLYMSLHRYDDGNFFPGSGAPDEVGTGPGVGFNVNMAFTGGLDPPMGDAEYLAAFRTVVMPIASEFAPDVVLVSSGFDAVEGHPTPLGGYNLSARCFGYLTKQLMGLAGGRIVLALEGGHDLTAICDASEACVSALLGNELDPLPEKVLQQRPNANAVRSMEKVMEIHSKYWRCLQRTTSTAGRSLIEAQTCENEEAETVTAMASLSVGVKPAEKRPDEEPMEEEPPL

[2] = biological target: Protein deacetylase HDAC6 (Homo sapiens, UniProt Q9UBN7); assay: Inhibition of recombinant full length HDAC6 (unknown origin) using Ac-peptide-AMC as substrate after 1 hr by fluorescence assay
Protein deacetylase HDAC6, sequence (Q9UBN7 whole entry, the tested form may be a part): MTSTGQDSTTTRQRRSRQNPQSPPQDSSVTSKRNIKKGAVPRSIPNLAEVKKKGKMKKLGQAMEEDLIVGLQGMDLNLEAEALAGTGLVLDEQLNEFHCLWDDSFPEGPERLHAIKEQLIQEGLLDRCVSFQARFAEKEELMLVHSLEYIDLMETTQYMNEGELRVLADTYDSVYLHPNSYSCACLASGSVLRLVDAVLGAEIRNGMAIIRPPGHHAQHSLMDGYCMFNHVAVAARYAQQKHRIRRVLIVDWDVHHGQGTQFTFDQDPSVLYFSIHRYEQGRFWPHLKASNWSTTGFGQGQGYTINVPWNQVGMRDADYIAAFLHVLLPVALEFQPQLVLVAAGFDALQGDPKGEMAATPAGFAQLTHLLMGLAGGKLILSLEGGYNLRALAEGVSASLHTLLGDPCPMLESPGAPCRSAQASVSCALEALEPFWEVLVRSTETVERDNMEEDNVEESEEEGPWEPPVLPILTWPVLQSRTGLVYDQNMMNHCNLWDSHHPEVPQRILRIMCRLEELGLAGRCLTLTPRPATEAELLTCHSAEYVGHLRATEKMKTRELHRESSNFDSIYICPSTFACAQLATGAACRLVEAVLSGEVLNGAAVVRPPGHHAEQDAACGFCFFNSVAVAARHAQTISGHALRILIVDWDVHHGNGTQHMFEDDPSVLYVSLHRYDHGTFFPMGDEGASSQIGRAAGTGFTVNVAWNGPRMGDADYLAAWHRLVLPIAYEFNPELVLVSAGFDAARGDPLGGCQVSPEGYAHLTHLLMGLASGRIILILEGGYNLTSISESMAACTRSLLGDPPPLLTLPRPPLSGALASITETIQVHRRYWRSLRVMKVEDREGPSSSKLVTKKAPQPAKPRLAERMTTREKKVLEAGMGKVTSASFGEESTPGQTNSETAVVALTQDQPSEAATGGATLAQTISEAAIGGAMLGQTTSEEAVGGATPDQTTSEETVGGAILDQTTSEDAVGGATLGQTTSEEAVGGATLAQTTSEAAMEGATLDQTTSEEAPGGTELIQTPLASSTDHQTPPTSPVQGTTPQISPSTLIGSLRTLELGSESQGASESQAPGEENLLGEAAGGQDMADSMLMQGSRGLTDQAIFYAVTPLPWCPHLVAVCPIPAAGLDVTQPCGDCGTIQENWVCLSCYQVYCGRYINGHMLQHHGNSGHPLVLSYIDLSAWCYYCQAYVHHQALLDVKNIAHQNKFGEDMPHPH

[3] = biological target: Polyamine deacetylase HDAC10 (Homo sapiens, UniProt Q969S8); assay: Inhibition of recombinant N-terminal FLAG-tagged human HDAC10 (2 to 631 residues) expressed in baculovirus infected Sf9 cells using Ac-peptide-AMC as substrate after 1 hr by fluorescence assay
Polyamine deacetylase HDAC10, sequence (Q969S8 whole entry, the tested form may be a part): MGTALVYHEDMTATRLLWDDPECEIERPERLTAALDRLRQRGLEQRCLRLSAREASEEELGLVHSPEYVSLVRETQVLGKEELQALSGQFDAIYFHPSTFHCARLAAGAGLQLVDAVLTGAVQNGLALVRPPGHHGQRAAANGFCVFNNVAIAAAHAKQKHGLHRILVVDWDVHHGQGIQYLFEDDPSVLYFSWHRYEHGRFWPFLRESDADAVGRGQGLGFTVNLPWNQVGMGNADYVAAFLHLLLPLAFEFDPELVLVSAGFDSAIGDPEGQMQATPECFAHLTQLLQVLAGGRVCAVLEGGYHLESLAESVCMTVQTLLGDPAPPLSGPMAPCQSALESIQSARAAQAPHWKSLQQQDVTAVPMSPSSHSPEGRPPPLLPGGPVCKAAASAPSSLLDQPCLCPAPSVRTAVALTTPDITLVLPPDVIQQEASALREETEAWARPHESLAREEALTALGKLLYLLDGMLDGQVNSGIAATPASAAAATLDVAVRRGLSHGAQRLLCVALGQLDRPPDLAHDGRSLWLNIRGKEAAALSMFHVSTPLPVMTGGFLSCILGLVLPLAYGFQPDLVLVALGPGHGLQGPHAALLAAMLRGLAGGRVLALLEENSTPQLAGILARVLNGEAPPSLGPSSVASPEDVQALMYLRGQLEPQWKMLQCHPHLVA

HCT-116 = assay: Antiproliferative activity against human HCT116 cells after 72 hrs by MTT assay; format: functional, cell-based; details: HCT-116, 72 h
HepG2 = assay: Antiproliferative activity against human HepG2 cells after 72 hrs by MTT assay; format: functional, cell-based; details: HepG2, 72 h
MM1.S = assay: Antiproliferative activity against human MM1S cells after 72 hrs by MTT assay; format: functional, cell-based
Raji = assay: Antiproliferative activity against human Raji cells after 72 hrs by MTT assay; format: functional, cell-based
Leukemia cell = assay: Antiproliferative activity against human AML patient derived primary leukemia cells after 72 hrs by MTT assay; format: functional, cell-based
[4] = biological target: Histone deacetylase 1/2/3 (Homo sapiens) (UniProt Q13547+O15379+Q92769); assay: Inhibition of HDAC1/2/3 in human MM1S cells assessed as upregulation of H3 acetylation at 40 nM after 6 hrs by Western blot analysis; format: cell-based
JeKo-1 [5] = assay: Cell cycle arrest in human JeKo1 cells assessed as accumulation at S phase at 10 nM after 24 hrs by propidium iodide staining based flow cytometric analysis (reference value: 26.13 %); format: functional
JeKo-1 [6] = assay: Cell cycle arrest in human JeKo1 cells assessed as accumulation at G2/M phase at 10 nM after 24 hrs by propidium iodide staining based flow cytometric analysis (reference value: 10.71 %); format: functional
JeKo-1 [7] = assay: Cell cycle arrest in human JeKo1 cells assessed as accumulation at G2/M phase at 1000 nM after 24 hrs by propidium iodide staining based flow cytometric analysis (reference value: 10.71 %); format: functional
JeKo-1 [8] = assay: Induction of apoptosis in human JeKo1 cells assessed as late apoptotic cells at 10 nM after 48 hrs by annexin V-FITC/propidium iodide staining-based flow cytometric method (reference value: 3.07 %); format: functional
Method in brief: (§1)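 Jeko-1 cells were grown in RPMI-1640 with 10% FBS at 37 °C under 5% CO2. They were exposed to 0, 10, 100 or 1000 nM for 48 h, then apoptosis induction was analysed.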

JeKo-1 [9] = assay: Induction of apoptosis in human JeKo1 cells assessed as viable cells at 100 nM after 48 hrs by annexin V-FITC/propidium iodide staining-based flow cytometric method (reference value: 91.6 %); format: functional; details: JeKo-1, 48 h, read-out: Activity; method in brief: as §1
JeKo-1 [10] = assay: Induction of apoptosis in human JeKo1 cells assessed as late apoptotic cells at 100 nM after 48 hrs by annexin V-FITC/propidium iodide staining-based flow cytometric method (reference value: 3.07 %); format: functional; method in brief: as §1
JeKo-1 [11] = assay: Induction of apoptosis in human JeKo1 cells assessed as necrotic cells at 100 nM after 48 hrs by annexin V-FITC/propidium iodide staining-based flow cytometric method (reference value: 2.03 %); format: functional; method in brief: as §1
JeKo-1 [12] = assay: Induction of apoptosis in human JeKo1 cells assessed as late apoptotic cells at 1000 nM after 48 hrs by annexin V-FITC/propidium iodide staining-based flow cytometric method (reference value: 3.07 %); format: functional; method in brief: as §1
JeKo-1 [13] = assay: Induction of apoptosis in human JeKo1 cells assessed as necrotic cells at 1000 nM after 48 hrs by annexin V-FITC/propidium iodide staining-based flow cytometric method (reference value: 2.03 %); format: functional; method in brief: as §1
[14] = Clearance in Sprague-Dawley rat at 5 mg/kg, iv measured upto 24 hrs by LC-MS/MS analysis; format: ADME, organism-based; details: in vivo
Method in brief: (§2)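 SD rats (200-250 g), six per time point, given 5 mg/kg as a tail-vein bolus or orally. Blood was taken by cardiac puncture before dosing and at 5, 15, 30, 45 min and 1, 2, 4, 6, 8, 10, 12 and 24 h. Plasma was spun at 4000 g for 15 min at 4 °C and stored at -80 °C. Analysis was LC-MS/MS with multiple-reaction monitoring, followed by noncompartmental analysis.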

[15] = Cmax in Sprague-Dawley rat at 5 mg/kg, iv measured upto 24 hrs by LC-MS/MS analysis; format: ADME, organism-based; parameters: dose 5 mg/kg, route intravenous; details: in vivo; method in brief: as §2
[16] = Half life in Sprague-Dawley rat at 5 mg/kg, iv measured upto 24 hrs by LC-MS/MS analysis; format: ADME, organism-based; details: in vivo; method in brief: as §2
[17] = AUC ( 0 to t) in Sprague-Dawley rat at 5 mg/kg, po measured upto 24 hrs by LC-MS/MS analysis; format: ADME, organism-based; parameters: dose 5 mg/kg, time < 24 hr, route oral; details: in vivo; method in brief: as §2
[18] = Oral bioavailability in Sprague-Dawley rat at 5 mg/kg measured upto 24 hrs by LC-MS/MS analysis; format: ADME, organism-based; details: in vivo; method in brief: as §2
Daudi = assay: Antitumour activity against human Daudi cells xenografted in NOD/SCID mouse assessed as increase in acetylated H4 expression at 20 mg/kg, po treated on day 1,3 and 5 per week by immunohistochemical analysis; format: functional, organism-based
Method in brief: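 Daudi s.c. xenografts in female NOD/SCID mice (5–6 weeks) were randomized six per group at 100–200 mm3. Dosing was 10 mg/kg i.v. or 20 mg/kg p.o. in 8% HP-β-CD on days 1, 3 and 5 weekly. Tumors were collected at study end for immunohistochemistry, with comparison to the control group.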

[19] = Toxicity in NOD/SCID mouse xenografted with human Daudi cells assessed as organ damage at 20 mg/kg, po treated on day 1,3 and 5 per week and measured for every 2 days by H and E staining based assay; format: organism-based; details: in vivo, 48 h
Method in brief: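 Female NOD/SCID mice (5–6 weeks) bearing s.c. Daudi xenografts, six per group. Dosing was 10 mg/kg i.v. or 20 mg/kg p.o. in 8% HP-β-CD on days 1, 3 and 5 weekly. Behaviour was observed, and organ tissues were collected at sacrifice for H&E staining.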

Histone deacetylase 1, sequence (Q13547 whole entry): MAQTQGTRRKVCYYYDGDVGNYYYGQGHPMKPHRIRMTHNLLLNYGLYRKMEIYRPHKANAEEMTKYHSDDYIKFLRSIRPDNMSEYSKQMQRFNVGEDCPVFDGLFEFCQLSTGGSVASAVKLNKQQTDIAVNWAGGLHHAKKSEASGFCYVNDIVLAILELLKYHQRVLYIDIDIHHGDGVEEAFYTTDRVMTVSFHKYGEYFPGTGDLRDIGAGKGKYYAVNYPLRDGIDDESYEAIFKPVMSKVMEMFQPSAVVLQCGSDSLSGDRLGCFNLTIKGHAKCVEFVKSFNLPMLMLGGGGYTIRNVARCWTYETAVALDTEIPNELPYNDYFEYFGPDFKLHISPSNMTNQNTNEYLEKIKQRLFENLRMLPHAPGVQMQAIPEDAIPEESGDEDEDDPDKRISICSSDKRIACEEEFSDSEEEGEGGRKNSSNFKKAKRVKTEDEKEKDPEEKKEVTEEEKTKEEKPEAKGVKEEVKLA

`Cc1ccc(CN2CCC(c3noc(CN(C)c4ncc(C(=O)NO)cn4)n3)CC2)cc1` showed an inhibition (Histone deacetylase 1) of 96%, an IC50 [1] of 3 nM and an IC50 (Histone deacetylase 8) of 260 nM. For the same molecule, the IC50 (Histone deacetylase 4) was 473 nM, the IC50 [2] was 56 nM and the IC50 [3] was 102 nM. It also gave an IC50 (HCT-116) of 16 nM, an IC50 (HepG2) of 13 nM and an IC50 (MM1.S) of 9.8 nM. For the same molecule, the IC50 (Raji) was 12.1 nM, the IC50 (Leukemia cell) was 21.2 to 61.1 nM and the inhibition [4] was “Active”. It also gave an Activity (JeKo-1 [5]) of 24%, an Activity (JeKo-1 [6]) of 9.1% and an Activity (JeKo-1 [7]) of 4.32%. It also gave an Activity (JeKo-1 [8]) of 2.24%, a viability at 0.1 µM (JeKo-1 [9]) of 54.3% and an Activity (JeKo-1 [10]) of 17.3%. It also gave an Activity (JeKo-1 [11]) of 0.061%, an Activity (JeKo-1 [12]) of 30.4% and an Activity (JeKo-1 [13]) of 0.096%. It also gave a clearance [14] of 198 mL/min/kg, a Cmax [15] of 955 ng/mL and a half-life [16] of 23.4 min. For the same molecule, the AUC(0-t) at 24 h [17] was 232 ng·h/mL, the bioavailability [18] was 53.5% and the Activity (Daudi) was “Active”. The Activity [19] was “Non-Toxic”.
